ChEMBL document CHEMBL3751698, “5,7-Disubstituted-[1,2,4]triazolo[1,5-a][1,3,5]triazines as pharmacological tools to explore the antagonist selectivity profiles toward adenosine receptors” (Eur J Med Chem, 2016)

Legend:
[1] = organism: Homo sapiens; test: Selectivity index, ratio of Ki for human A3 adenosine receptor to Ki for human A2A adenosine receptor
[2] = target: T1, Adenosine receptor A1 (Homo sapiens, UniProt P30542); test: Displacement of [3H]CCPA from human A1 adenosine receptor expressed in CHO cell membranes
T1 sequence (P30542 whole entry): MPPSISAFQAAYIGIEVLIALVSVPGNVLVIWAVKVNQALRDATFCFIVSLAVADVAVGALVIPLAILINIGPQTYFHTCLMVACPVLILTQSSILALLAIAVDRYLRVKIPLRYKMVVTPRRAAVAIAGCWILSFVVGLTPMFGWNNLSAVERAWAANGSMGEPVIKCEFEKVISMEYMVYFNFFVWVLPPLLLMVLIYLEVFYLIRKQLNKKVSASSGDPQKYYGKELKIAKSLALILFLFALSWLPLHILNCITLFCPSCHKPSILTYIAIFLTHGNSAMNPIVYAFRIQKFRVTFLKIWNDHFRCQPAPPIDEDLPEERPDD
How it was run: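 Membranes from stably transfected CHO cells (1,000 x g spin to clear nuclei and debris, then 100,000 x g pellet), resuspended in binding buffer and frozen. Competition against 1 nM [3H]CCPA; nonspecific binding defined with 1 mM theophylline. Ki calculated from competition curves.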

[3] = organism: Homo sapiens; test: Selectivity index, ratio of Ki for human A1 adenosine receptor to Ki for human A2A adenosine receptor
[4] = target: T2, Adenosine receptor A3 (Homo sapiens, UniProt P0DMS8); test: Displacement of [3H]HEMADO from human A3 adenosine receptor expressed in CHO cell membranes
T2 sequence (P0DMS8 whole entry): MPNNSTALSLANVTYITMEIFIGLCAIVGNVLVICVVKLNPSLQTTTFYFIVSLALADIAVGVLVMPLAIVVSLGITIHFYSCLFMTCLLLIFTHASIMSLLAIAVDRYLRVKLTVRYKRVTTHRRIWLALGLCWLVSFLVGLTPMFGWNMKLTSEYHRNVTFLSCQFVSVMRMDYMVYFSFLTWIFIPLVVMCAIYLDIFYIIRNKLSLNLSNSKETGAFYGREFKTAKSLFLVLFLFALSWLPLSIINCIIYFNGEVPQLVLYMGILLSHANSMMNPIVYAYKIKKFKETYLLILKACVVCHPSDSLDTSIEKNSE
How it was run: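 Two-step centrifugation (1,000 x g, then 100,000 x g) of stably transfected CHO cells gave the membranes. Displacement of 1 nM [3H]HEMADO; nonspecific binding taken with 100 µM R-PIA. Ki computed from competition data.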

[5] = target: T3, Adenosine receptor A2b (Homo sapiens, UniProt P29275); test: Antagonist activity at human A2B adenosine receptor expressed in CHO cell membranes assessed as inhibition of NECA stimulated adenylyl cyclase activity; assay type: functional, cell-based
T3 sequence (P29275 whole entry): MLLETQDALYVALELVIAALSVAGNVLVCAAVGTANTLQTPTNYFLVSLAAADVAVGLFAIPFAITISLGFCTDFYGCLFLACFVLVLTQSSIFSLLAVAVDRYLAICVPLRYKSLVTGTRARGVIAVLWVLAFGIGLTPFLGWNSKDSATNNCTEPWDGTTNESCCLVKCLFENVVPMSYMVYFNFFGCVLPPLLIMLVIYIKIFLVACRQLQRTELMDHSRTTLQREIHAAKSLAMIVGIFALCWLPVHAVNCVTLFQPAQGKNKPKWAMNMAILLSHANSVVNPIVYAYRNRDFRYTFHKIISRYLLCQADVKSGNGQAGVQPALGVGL
How it was run: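 CHO cells stably expressing hA2B; crude membranes from a single high-speed spin, resuspended in 50 mM Tris/HCl pH 7.4 and used fresh. Incubated 20 min with about 150,000 cpm [α-32P]ATP in a mixture without EDTA and NaCl. IC50 for inhibition of NECA-stimulated cyclase obtained by Hill equation fit.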

[6] = target: Adenosine receptor A2a (Homo sapiens, UniProt P29274); test: Displacement of [3H]NECA from human A2A adenosine receptor expressed in CHO cell membranes
How it was run: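 Crude membranes from stably transfected CHO cells, prepared by a two-step spin (1,000 x g, then 100,000 x g). Competition with 10 nM [3H]NECA, with nonspecific binding measured in presence of 100 µM R-PIA. Ki derived from competition experiments.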

Chain of Adenosine receptor A2a (P29274 whole entry): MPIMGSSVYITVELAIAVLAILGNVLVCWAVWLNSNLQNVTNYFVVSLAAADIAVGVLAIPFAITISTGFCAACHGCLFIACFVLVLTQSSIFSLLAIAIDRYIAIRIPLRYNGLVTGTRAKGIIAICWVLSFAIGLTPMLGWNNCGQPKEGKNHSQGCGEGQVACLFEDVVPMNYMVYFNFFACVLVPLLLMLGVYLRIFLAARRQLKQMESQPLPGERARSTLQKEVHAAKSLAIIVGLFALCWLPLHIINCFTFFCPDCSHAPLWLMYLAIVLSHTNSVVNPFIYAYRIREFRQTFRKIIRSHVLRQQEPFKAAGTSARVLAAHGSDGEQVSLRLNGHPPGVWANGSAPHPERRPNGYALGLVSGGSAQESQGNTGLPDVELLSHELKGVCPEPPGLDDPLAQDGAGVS

Row | Compound | Ratio Ki [1] | Ki ([2]; read-out: Ki) [µM] | Ratio Ki [3] | Ki [4] [µM] | IC50 [5] [µM] | Ki [6] [µM] | Ki ([2]; cho)
1 | CC(C)Nc1nc(NC(=O)c2ccccc2)n2nc(-c3ccco3)nc2n1 | 6.23 | 24.4 | 11.3 | 13.4 | > 30 | 2.15 | –
2 | Fc1ccc(CNc2nc(NC3CCCCC3)nc3nc(-c4ccco4)nn23)cc1 | 11.6 | > 100 | > 893 | 1.3 | > 30 | 0.112 | –
3 | CC(C)Nc1nc(NC(=O)Cc2ccccc2)n2nc(-c3ccco3)nc2n1 | 0.65 | 7.15 | 18.2 | 0.257 | > 30 | 0.393 | –
4 | Fc1ccc(CNc2nc(Oc3ccccc3)nc3nc(-c4ccco4)nn23)cc1 | > 110 | > 100 | > 110 | > 100 | > 30 | 0.905 | –
5 | c1ccc(CNc2nc(Oc3ccccc3)nc3nc(-c4ccco4)nn23)cc1 | 0.67 | > 100 | > 178 | 0.375 | > 30 | 0.56 | –
6 | O=C(Nc1nc(NC2CCCCC2)nc2nc(-c3ccco3)nn12)c1ccccc1 | 8.33 | 7.56 | 7.41 | 8.5 | > 30 | 1.02 | –
7 | CNc1nc(NC(=O)Cc2ccccc2)n2nc(-c3ccco3)nc2n1 | 5.57 | 8.96 | 29.9 | 1.67 | > 30 | 0.3 | –
8 | CNc1nc(N)n2nc(-c3ccco3)nc2n1 | 31.6 | 2.57 | 52.1 | 1.56 | > 30 | 0.0493 | –
9 | CNc1nc(NC(=O)Nc2ccccc2)n2nc(-c3ccco3)nc2n1 | 5.74 | 3.85 | 38.6 | 0.572 | > 30 | 0.0996 | –
10 | Fc1ccc(CNc2nc(NCc3ccc(F)cc3)n3nc(-c4ccco4)nc3n2)cc1 | 2.82 | > 100 | > 2290 | 0.123 | > 30 | 0.0436 | –
11 | CC(C)Nc1nc(N)n2nc(-c3ccco3)nc2n1 | 8.76 | 4.31 | 66.5 | 0.568 | > 30 | 0.0648 | –
12 | CC(C)Nc1nc(NCc2ccccc2)n2nc(-c3ccco3)nc2n1 | 0.29 | > 100 | > 253 | 0.114 | > 30 | 0.394 | –
13 | CNc1nc(NCc2ccc(F)cc2)n2nc(-c3ccco3)nc2n1 | 2.37 | 3.08 | 13.1 | 0.557 | > 30 | 0.235 | –
14 | c1ccc(CNc2nc(NC3CCCCC3)nc3nc(-c4ccco4)nn23)cc1 | – | – | – | – | – | – | ND(Insoluble)
15 | CNc1nc(NCc2ccccc2)n2nc(-c3ccco3)nc2n1 | 1.59 | 2.77 | 16 | 0.275 | > 30 | 0.173 | –
16 | CNc1nc(NC(=O)c2ccccc2)n2nc(-c3ccco3)nc2n1 | 47.6 | 10.5 | 54.1 | 9.24 | > 30 | 0.194 | –

Continued by falling Ki ([2]; read-out: Ki), values first:

Row | Ratio Ki [1] | Ki ([2]; read-out: Ki) [µM] | Ratio Ki [3] | Ki [4] [µM] | IC50 [5] [µM] | Ki [6] [µM] | Ki ([2]; cho) | Compound
17 | 3.45 | 1.49 | 68.3 | 0.0753 | > 30 | 0.0218 | – | Fc1ccc(CNc2nc(NCc3ccccc3)nc3nc(-c4ccco4)nn23)cc1
18 | 2.63 | 1.45 | 15.2 | 0.25 | > 30 | 0.0952 | – | O=C(Nc1nc(NCc2ccccc2)nc2nc(-c3ccco3)nn12)c1ccccc1
19 | 1.96 | 1.18 | 13.6 | 0.17 | > 30 | 0.0869 | – | CC(C)Nc1nc(NC(=O)Nc2ccccc2)n2nc(-c3ccco3)nc2n1
20 | 12.1 | 1.01 | 42.8 | 0.286 | > 30 | 0.0236 | – | O=C(Cc1ccccc1)Nc1nc(NC2CCCCC2)nc2nc(-c3ccco3)nn12
21 | 44.3 | 0.946 | 120 | 0.349 | > 30 | 0.00787 | – | O=C(Nc1ccccc1)Nc1nc(NC2CCCCC2)nc2nc(-c3ccco3)nn12
22 | 0.26 | 0.801 | 2.02 | 0.105 | > 30 | 0.397 | – | CC(C)Nc1nc(NC2CCCCC2)n2nc(-c3ccco3)nc2n1
23 | 1.81 | 0.784 | 38.4 | 0.037 | 11.8 | 0.0204 | – | c1ccc(CNc2nc(NCc3ccccc3)n3nc(-c4ccco4)nc3n2)cc1
24 | 2.6 | 0.757 | 6.7 | 0.294 | > 30 | 0.113 | – | c1ccc(Oc2nc(NC3CCCCC3)n3nc(-c4ccco4)nc3n2)cc1
25 | 8.44 | 0.676 | 125 | 0.0455 | 7.62 | 0.00539 | – | O=C(Cc1ccccc1)Nc1nc(NCc2ccccc2)nc2nc(-c3ccco3)nn12
26 | 6.33 | 0.361 | 2.52 | 0.905 | > 30 | 0.143 | – | CNc1nc(NC2CCCCC2)n2nc(-c3ccco3)nc2n1
27 | 20.6 | 0.311 | 216 | 0.0297 | 4.36 | 0.00144 | – | O=C(Nc1ccccc1)Nc1nc(NCc2ccccc2)nc2nc(-c3ccco3)nn12
28 | 0.73 | 0.306 | 1.73 | 0.129 | > 30 | 0.177 | – | c1coc(-c2nc3nc(NC4CCCCC4)nc(NC4CCCCC4)n3n2)c1
29 | 104 | 0.138 | 38.8 | 0.37 | 13.4 | 0.00356 | – | Nc1nc(NC2CCCCC2)nc2nc(-c3ccco3)nn12
30 | 27.7 | 0.0946 | 85.2 | 0.0308 | 2.21 | 0.00111 | – | Nc1nc(NCc2ccccc2)nc2nc(-c3ccco3)nn12
31 | 29.9 | 0.0639 | 4.2 | 0.455 | > 30 | 0.0152 | – | c1ccc(CNc2nc(NC3CCCCC3)n3nc(-c4ccco4)nc3n2)cc1
